From ChEMBL document CHEMBL3098012, “A novel tamoxifen derivative, ridaifen-F, is a nonpeptidic small-molecule proteasome inhibitor” (Eur J Med Chem, 2014)
pIC50, pKi: −log10 of the molar value. Activity calls are given as the source filed them. The rule behind the calls is not given here.

Legend:
[1] = Inhibition of chymotrypsin-like activity of Saccharomyces cerevisiae 20S proteasome beta 5 subunit
[2] = system: HeLa; experiment: Cell cycle arrest in human HeLa cells assessed as accumulation at sub G1 phase at 60 uM after 24 hrs by propidium iodide staining-based flow cytometric analysis (reference value: 2.2%); format: functional
[3] = system: HeLa; experiment: Cell cycle arrest in human HeLa cells assessed as accumulation at sub G1 phase at 10 uM after 24 hrs by propidium iodide staining-based flow cytometric analysis (reference value: 2.2%); format: functional
[4] = system: HeLa; experiment: Induction of apoptosis in human HeLa cells assessed as caspase 3 cleavage at 1 to 30 uM after 24 hrs by Western blotting analysis; format: functional, cell-based
[5] = system: HeLa; experiment: Induction of apoptosis in human HeLa cells assessed as PARP cleavage after 24 hrs by Western blotting analysis; format: functional, cell-based
In short: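 HeLa cells seeded 4×10^5 cells/well, incubated 24 h with varying compound concentrations; PARP cleavage detected in lysates by Western blotting.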

[6] = molecular target: T1, Proteasome Macropain subunit MB1 (Homo sapiens) (UniProt P28074); experiment: Inhibition of biotin-labeled belactosin A binding to human 20S proteasome beta 5 subunit at 100 uM preincubated for 1 hr followed by biotin-labeled belactosin A treatment measured after 1 hr by Western blotting analysis
T1 sequence (whole entry): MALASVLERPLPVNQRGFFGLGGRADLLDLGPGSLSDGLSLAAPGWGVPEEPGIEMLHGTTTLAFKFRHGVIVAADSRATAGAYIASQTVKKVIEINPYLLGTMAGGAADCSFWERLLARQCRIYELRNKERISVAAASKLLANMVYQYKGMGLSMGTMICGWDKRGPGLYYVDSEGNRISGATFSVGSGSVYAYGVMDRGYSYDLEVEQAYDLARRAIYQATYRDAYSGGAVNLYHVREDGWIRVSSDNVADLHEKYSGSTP
In short: (§1)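 Purified human 20S proteasome preincubated 1 h at 37 °C with varying compound levels, then biotin-belactosin A added to 1 µM for a further 1 h. Proteins separated by SDS-PAGE, blotted to PVDF, milk-blocked; biotin-labelled subunits detected with streptavidin-HRP and ECL.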

[7] = molecular target: T1, Proteasome Macropain subunit MB1 (Homo sapiens); experiment: Inhibition of biotin-labeled belactosin A binding to human 20S proteasome beta 5 subunit at 1 to 100 uM preincubated for 1 hr followed by biotin-labeled belactosin A treatment measured after 1 hr by Western blotting analysis; in short: as §1
[8] = molecular target: T2, Proteasome component C5 (Homo sapiens) (UniProt P20618); experiment: Inhibition of biotin-labeled belactosin A binding to human 20S proteasome beta 1 subunit preincubated for 1 hr followed by biotin-labeled belactosin A treatment measured after 1 hr by Western blotting analysis; in short: as §1
T2 sequence (whole entry): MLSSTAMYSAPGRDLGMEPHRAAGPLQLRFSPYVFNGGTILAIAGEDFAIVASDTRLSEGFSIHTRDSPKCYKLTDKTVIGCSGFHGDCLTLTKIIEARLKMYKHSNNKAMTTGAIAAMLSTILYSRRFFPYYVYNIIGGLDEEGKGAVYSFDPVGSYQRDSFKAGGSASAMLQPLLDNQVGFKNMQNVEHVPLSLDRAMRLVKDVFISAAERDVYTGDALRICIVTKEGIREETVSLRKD

[9] = molecular target: T3, Proteasome Macropain subunit MB1 (Homo sapiens, UniProt P28074); experiment: Noncompetitive inhibition of chymotrypsin-like activity of human 20S proteasome beta 5 subunit assessed as hydrolysis of succinyl-LLVY-AMC fluorogenic substrate Lineweaver-Burk plot analysis
T3 sequence (P28074 whole entry): T1 sequence (whole entry)

[10] = molecular target: T2, Proteasome component C5 (Homo sapiens); experiment: Inhibition of biotin-labeled belactosin A binding to human 20S proteasome beta 1 subunit at 10 uM preincubated for 1 hr followed by biotin-labeled belactosin A treatment measured after 1 hr by Western blotting analysis; in short: as §1
[11] = molecular target: T3, Proteasome Macropain subunit MB1; experiment: Inhibition of chymotrypsin-like activity of human 20S proteasome beta 5 subunit assessed as hydrolysis of succinyl-LLVY-AMC fluorogenic substrate measured for 1 hr by fluorometric analysis
In short: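 Purified human 20S proteasome (0.1 µg) incubated at 37 °C with 50 µM succinyl-LLVY-AMC (CT-L) or 20 µM Z-LLE-AMC (PGPH) and compound at 0.01–10 µM in 25 mM HEPES, 0.5 mM EDTA, 0.03% SDS. IC50 taken from inhibition curve; means of three experiments.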

[12] = Cytotoxicity against ER-negative HEK293 cells after 48 hrs by MTT assay; format: cell-based; conditions: human
In short: (§2)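 HEK293 (DMEM) or HL-60 (IMDM) cells, each with 10% FBS plus penicillin/streptomycin, seeded 5×10^3 cells/well in duplicate. Exposed 48 h to compound at […]. MTT reduction read as 560/750 nm absorbance ratio after HCl/2-propanol extraction. CyT50 from inhibition curve; means of triplicate.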

[13] = system: HL-60; experiment: Cytotoxicity against […] human HL60 cells after 48 hrs by MTT assay; format: functional; conditions: HL-60, 48 h; in short: as §2
[14] = system: HeLa; experiment: Inhibition of proteasome in human HeLa cells assessed as accumulation of ubiquitinated proteins at 30 uM after 24 hrs by Western blotting analysis; format: cell-based
In short: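 HeLa cells, 4×10^5 cells/well, treated 24 h with compound; vehicle control 0.25% DMSO. Lysed in Tris–HCl/2% SDS/glycerol buffer with protease and phosphatase inhibitors; 30 µg protein run on SDS-PAGE, PVDF blot probed with anti-ubiquitin (1:200), actin as loading reference, HRP secondary, ECL detection.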

[15] = species: Homo sapiens; experiment: Inhibition of calpain (unknown origin) at >10 uM
[16] = species: Homo sapiens; experiment: Inhibition of cathepsin (unknown origin) at >10 uM

pIC50 [1]: 5.74 | inhibition [6]: Active | inhibition [7]: Active | inhibition [8]: Dose-dependent effect | pKi [9]: 6.24 | inhibition [10]: Active | pIC50 [11]: 6.19 | inhibition [15]: inactive | inhibition [16]: inactive
SMILES: CCC(=C(c1ccc(OCCN2CCCCCC2)cc1)c1ccc(OCCN2CCCCCC2)cc1)c1ccccc1
Activity [2]: 4.7% | Activity [3]: 3.4% | Activity [4]: Active | Activity [5]: Dose-dependent effect | CC50 at 48 h [12]: 4380 nM | CC50 [13]: 3420 nM | inhibition [14]: Active
